Reference: ChEMBL document CHEMBL3297675, “Mahorones, highly brominated cyclopentenones from the red alga Asparagopsis taxiformis” (J Nat Prod, 2014)
≈ marks a conversion by molar mass, not a printed value. Calls of active or inactive are those of the source. The calls are words filed in the database; no cut-off is given here.

Key:
Staphylococcus aureus [1] = assay: Antibacterial activity against methicillin-sensitive Staphylococcus aureus by resazurin-based assay; assay type: functional
Pseudomonas aeruginosa = assay: Antibacterial activity against Pseudomonas aeruginosa by resazurin-based assay; assay type: functional
Staphylococcus aureus [2] = assay: Antibacterial activity against methicillin-resistant Staphylococcus aureus by resazurin-based assay; assay type: functional
Summary of the method: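 MRSA was grown in Luria Broth liquid culture with diluted inoculum, compound added from a DMSO stock. Plates were incubated overnight at 37 °C and scored for visible growth by turbidity or fluorescence, with resazurin as the viability read-out. Tests were run in triplicate within one experiment.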

Escherichia coli [3] = assay: Antibacterial activity against Escherichia coli 2884 by resazurin-based assay; assay type: functional
Escherichia coli [4] = assay: Antibacterial activity against Escherichia coli 5746 by resazurin-based assay; assay type: functional
Summary of the method: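 Liquid broth assay in Luria Broth, inoculum plus compound from 0.312 mM DMSO stock. Tested at 5 μM final in triplicate within one experiment. Overnight incubation at 37 °C. Growth read by turbidity or fluorescence, with viability scored using resazurin at 0.002% final.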

A549 = assay: Cytotoxicity against human A549 cells after 24 hrs by MTT assay; assay type: functional, cell-based
Summary of the method: (§1)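 MTT assay with cells seeded at 3 × 10^4 cells/well. Compound taken from 1 mM DMSO stock, diluted 1/200 into medium and left on cells 24 h at 37 °C, 5% CO2. MTT then added at 0.5 mg·mL−1 in phenol red-free MEM for 3 h. Formazan dissolved in DMSO and absorbance read at 570 nm.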

Acinetobacter baumannii = assay: Antibacterial activity against Acinetobacter baumannii by resazurin-based assay; assay type: functional
HT-29 = assay: Cytotoxicity against human HT-29 cells after 24 hrs by MTT assay; assay type: functional, cell-based; summary of the method: as §1
MCF7 = assay: Cytotoxicity against human MCF7 cells after 24 hrs by MTT assay; assay type: functional, cell-based; summary of the method: as §1
HepG2 = assay: Cytotoxicity against human HepG2 cells after 24 hrs by MTT assay; assay type: functional, cell-based; summary of the method: as §1
Aspergillus fumigatus [5] = assay: Antifungal activity against Aspergillus fumigatus by resazurin-based assay in presence of caspofungin enhancer; assay type: functional
Summary of the method: (§2)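 Liquid assay in modified RPMI medium: RPMI-1640, Yeast Nitrogen Base, 1.8% glucose, 40 mM HEPES pH 7.1. Compound added from 0.5 mM solution before inoculum. Tested at 5 μM final in triplicate. Amphotericin B curve (0.5−4 μg·mL−1) run as control. Incubated overnight at 37 °C, then viability scored with resazurin at 0.002% final.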

Aspergillus fumigatus [6] = assay: Antifungal activity against Aspergillus fumigatus by resazurin-based assay; assay type: functional; summary of the method: as §2
[7] = Cytotoxicity against human Fa2N-4 cells after 24 hrs by MTT assay; assay type: cell-based; conditions: fa2n-4, 24 h; summary of the method: as §1
Aliivibrio fischeri = assay: Toxicity in Vibrio fischeri NRRL B-11177 assessed as reduction in bioluminescence after 15 mins by microtox assay; assay type: organism-based; conditions: NRRL B-11177, 0.25 h
Summary of the method: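 Microtox assay with V. fischeri. Samples made up to 500 μg·mL−1 initial in artificial seawater containing 2% acetone, then tested at 45, 22.5, 11.25 and 5.625% of initial, in triplicate. Light loss read after 15 min exposure, γ = (I0/It) − 1. EC50 taken from log γ versus log concentration regression at γ = 1.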

[8] = Cytotoxicity against human Fa2N-4 cells assessed as growth inhibition at 5 uM after 24 hrs by MTT assay relative to control; assay type: cell-based; conditions: read-out: GI
Summary of the method: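 Fa2N4 healthy liver cells seeded at 3 × 10^4 cells/well. Exposed to compound at 5 μM (1 mM DMSO stock diluted 1/200) for 24 h at 37 °C, 5% CO2. Then 0.5 mg·mL−1 MTT for 3 h, formazan dissolved in DMSO, absorbance at 570 nm. Growth inhibition expressed as percent.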

| Compound | MIC80 (Staphylococcus aureus [1]) [µg/mL] | MIC80 (Pseudomonas aeruginosa) [µg/mL] | MIC80 (Staphylococcus aureus [2]) [µg/mL] | MIC80 (Escherichia coli [3]) [µg/mL] | MIC80 (Escherichia coli [4]) [µg/mL] | MIC80 (Acinetobacter baumannii) [µg/mL] | further results |
| --- | --- | --- | --- | --- | --- | --- | --- |
| CC1(C)S[C@@H]2[C@H](NC(=O)Cc3ccccc3)C(=O)N2[C@H]1C(=O)O [PENICILLIN G] | 0.01 (≈ 0.0299 µM) | – | – | – | – | – | – |
| O=C(O)c1cn(C2CC2)c2cc(N3CCNCC3)c(F)cc2c1=O [CIPROFLOXACIN] | – | 1.5 (≈ 4.53 µM) | – | – | – | – | – |
| C[C@@H](O)[C@H]1C(=O)N2C(C(=O)O)=C(SCCNC=N)C[C@H]12 [IMIPENEM ANHYDROUS] | – | – | 8 (≈ 26.7 µM) | – | – | – | – |
| CO[C@@H]1[C@@H](OC(N)=O)[C@@H](O)[C@H](Oc2ccc3c(O)c(NC(=O)c4ccc(O)c(CC=C(C)C)c4)c(=O)oc3c2C)OC1(C)C [NOVOBIOCIN] | – | – | – | 0.3 (≈ 0.49 µM) | 0.1 (≈ 0.163 µM) | – | – |
| O=C1C(Br)=C(Br)[C@@](O)(C(Br)Br)[C@@H]1Br | > 32 | > 10 | 16 (≈ 31.6 µM) | > 32 | 32 (≈ 63.2 µM) | 16 (≈ 31.6 µM) | Activity (A549): inactive; Activity (HT-29): inactive; Activity (MCF7): inactive; Activity (HepG2): inactive; MIC80 (Aspergillus fumigatus [5]): > 32 µg/mL; MIC80 (Aspergillus fumigatus [6]): > 32 µg/mL; Activity [7]: Non-toxic; EC50 (Aliivibrio fischeri): 0.08 µg/mL (≈ 0.158 µM) |
| CO[C@H]1/C=C/O[C@@]2(C)Oc3c(C)c(O)c4c(O)c(c(/C=N/N5CCN(C)CC5)c(O)c4c3C2=O)NC(=O)/C(C)=C\C=C\[C@H](C)[C@H](O)[C@@H](C)[C@@H](O)[C@@H](C)[C@H](OC(C)=O)[C@@H]1C [RIFAMPIN] | – | – | – | – | – | 1 (≈ 1.22 µM) | – |
| O=C1C[C@](O)(C(Br)Br)C(Br)=C1Br | > 32 | > 10 | 16 (≈ 37.4 µM) | > 32 | 16 (≈ 37.4 µM) | 8 (≈ 18.7 µM) | Activity (A549): inactive; inhibition at 24 h, 5 µM [8]: 53%; Activity (HT-29): inactive; Activity (MCF7): inactive; Activity (HepG2): inactive; MIC80 (Aspergillus fumigatus [5]): > 32 µg/mL; MIC80 (Aspergillus fumigatus [6]): > 32 µg/mL; EC50 (Aliivibrio fischeri): 0.07 µg/mL (≈ 0.164 µM) |
